Results of several laboratories.
Lines come from different studies, so protocols differ.
Target: MAP/microtubule affinity-regulating kinase 4 (MARK4, Homo sapiens, UniProt Q96L34)
Effect on: enzyme activity
Mode: inhibitor
Residues used in one study (Q96L34 1-752): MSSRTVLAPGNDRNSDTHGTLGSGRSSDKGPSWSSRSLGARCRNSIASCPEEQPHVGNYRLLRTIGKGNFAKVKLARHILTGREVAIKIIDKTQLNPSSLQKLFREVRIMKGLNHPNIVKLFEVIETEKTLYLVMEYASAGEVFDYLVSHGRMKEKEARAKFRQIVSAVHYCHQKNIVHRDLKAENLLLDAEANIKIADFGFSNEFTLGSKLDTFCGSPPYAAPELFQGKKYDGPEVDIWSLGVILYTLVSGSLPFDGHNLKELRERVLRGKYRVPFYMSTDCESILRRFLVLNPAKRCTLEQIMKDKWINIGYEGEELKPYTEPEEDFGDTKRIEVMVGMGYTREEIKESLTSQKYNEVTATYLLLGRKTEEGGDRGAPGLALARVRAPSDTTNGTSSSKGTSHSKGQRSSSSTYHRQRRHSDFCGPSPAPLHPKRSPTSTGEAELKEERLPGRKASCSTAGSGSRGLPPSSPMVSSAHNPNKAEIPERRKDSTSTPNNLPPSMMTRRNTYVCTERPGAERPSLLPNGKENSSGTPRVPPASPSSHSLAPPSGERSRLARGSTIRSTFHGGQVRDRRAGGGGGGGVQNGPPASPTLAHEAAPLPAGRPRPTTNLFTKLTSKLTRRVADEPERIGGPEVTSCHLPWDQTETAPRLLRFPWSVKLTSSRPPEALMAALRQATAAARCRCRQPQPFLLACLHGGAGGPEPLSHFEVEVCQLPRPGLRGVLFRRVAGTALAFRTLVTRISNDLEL

Structure (SMILES)	test	conditions	remaining activity
O=C(Nc1cnn(-c2csc(C(=O)NC3COC3)c2)c1)Nc1c(F)cccc1Cl	–	5 µM	97.9%
Brc1cnc(Nc2cccc(CN3CCOCC3)c2)nc1NCCc1c[nH]cn1	radiometric	1 µM	3%
COc1cc(Cl)c(C(=O)N[C@@H](CN[C@H]2CC[C@@H](N)CC2)Cc2ccc(C#N)cc2)cc1-c1ccc(CN[C@H](C)c2ccc(C)cc2)o1	–	1 µM	91%
Cc1nn(CC(F)(F)F)cc1Nc1ncc(C2CC2)c(NCCc2c[nH]cn2)n1	radiometric	1 µM	88%
CC(C)(C)c1nc2c(s1)c1nc(N)ncc1c1ccc(NS(=O)(=O)c3c(F)cccc3F)c(F)c12	radiometric	1 µM	88%
FC(F)c1nc2ccccc2n1-c1nc(N2CCOCC2)nc(N2CCOCC2)n1	–	10 µM	89%
NS(=O)(=O)c1ccc(CNc2ccnc(Nc3cccc(NC(=O)N4CCCC4)c3)n2)cc1	radiometric	1 µM	99%
COc1cc(Nc2cnc(C#N)c(O[C@H](C)CN(C)C)n2)ncc1-c1cnn(C)c1	radiometric	1 µM	105%
Cn1c(=O)n(-c2ccc(C(C)(C)C#N)cc2)c2c3cc(-c4cnc5ccccc5c4)ccc3ncc21	–	10 µM	81%
CC(C)(C)c1nc(-c2cccc(NS(=O)(=O)c3c(F)cccc3F)c2F)c(-c2ccnc(N)n2)s1	radiometric	1 µM	84%
Cc1nn(CC(F)(F)F)cc1Nc1nccc(NCCCNC(=O)C2CCC2)n1	radiometric	1 µM	113%
Cc1ccc(Nc2nccc(N(C)c3ccc4c(C)n(C)nc4c3)n2)cc1S(N)(=O)=O	–	0.5 µM	98%
Cc1ccc(C(=O)Nc2ccc(CN3CCN(C)CC3)c(C(F)(F)F)c2)cc1C#Cc1cnc2cccnn12	–	23.5 nM	94%
Cc1sc(C(=O)NC2COC2)cc1-n1cc(NC(=O)Nc2c(F)cccc2Cl)cn1	–	10 µM	108%
Cc1nn(CC(F)(F)F)cc1Nc1nccc(NCc2ccc(S(N)(=O)=O)cc2)n1	radiometric	1 µM	101%
CC(C)(O)[C@H]1CC[C@H](Nc2ccc3ncc(-c4cccc(C(F)(F)F)c4)n3n2)CC1	–	1 µM	97.8%
